# H69AR inhibit: proliferation blockers of H69AR lung cancer cells, primary screen, cell-based, human, 86K library | H69AR lung tumor viability, ATP luminescence, 72 h; active compounds read low | 85,000 tested, 6% active | AID 598, 2007 | viability, % at 10 µM;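 active means viability at or below 40%; inactive means viability above 40%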;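 further: multidrug resistant small cell line overexpressing MRP-1 efflux transporter; 100% = mean luminescence of untreated control wells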
# HCT116 bCat-KO: primary screen for growth suppressors in beta-catenin knockout HCT116 cells (colon tumor, human) | HCT116 beta-catenin knockout viability, CellTiter-Glo, 60 h; active compounds read low | viability, % at 10 µM | 140,000 tested, 1.5% active;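 active means viability at or under a set limit, the compound median less 4 SD, cut at about 6% in these data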;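 further: 0% = Hyamine 1622 control at 20 µM and 100% = untreated cell control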
# Fibroblast inh: antiproliferative effect on LL 47 fibroblasts – human, LL 47 cells, CellTiter-Glo luminescence, primary screen | LL 47 human lung fibroblast viability, ATP luminescence; active compounds read low | viability, % at 10 µM | 85,000 tested, 1.1% active | AID 719, 2007;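 active means viability at or below 50% in the single dose screen; inactive means viability above 50%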;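 further: compound exposure lasted 72 h before the ATP readout; 100% = median luminescence of untreated cell-only wells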
#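 Test system: LL 47 human lung fibroblasts / Incubation: 72 h compound exposure at 37 °C after overnight plating / Technique: luminescent ATP detection, CellTiter-Glo / Compound dosing: 0.1% DMSO in all compound wells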
# HUVEC inhibit: inhibitors of HUVEC proliferation, primary screen, cell-based, 384-well; viability, % at 10 µM (by protocol); CellTiter-Glo luminescence, 72 h; active compounds read low; AID 648, 2007; 86,000 tested, 1.1% active;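 active means viability at or below 30%; inactive means viability above 30%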;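 further: 100% = median luminescence of DMSO-only cell control wells on each plate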
# HCT116 PTEN-null: growth suppression of PTEN-null HCT116, primary screen, cell-based, CellTiter-Glo. HCT116 PTEN-null viability, 60 h; active compounds read low. viability, % at 10 µM. 140,000 tested, 1.2% active;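 active means viability at or below a set limit, 4 SD under the median of all tested compounds, cut at about 3.7% in these data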;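 further: PTEN knockout HCT116 line with beta catenin targeted HCT116 as companion control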
# The depositor's hits bear a star; . = no result shown. This excerpt belongs to a sample that is enriched for hits.
SMILES,H69AR inhibit,HCT116 bCat-KO,Fibroblast inh,HUVEC inhibit,HCT116 PTEN-null
CCOC(=O)C(C(=O)OCC)C(Nc1cccc(Br)c1)c1ccccc1 (configuration not stated),.,3.5*,.,.,1.6*
Cc1ccc2c(c1)nnn2C1CCN(S(C)(=O)=O)CC1,100,99,100,98,95
Cc1ccc(C2CC(C(F)F)n3ncc(C(=O)Nc4cnn(Cc5ccccc5C)c4)c3N2)cc1 (configuration not stated),14*,1.8*,63,16*,2.1*
COc1ccc2cc(C(=O)NCc3ccco3)c(=Nc3ccc(C(=O)O)cc3)oc2c1,21*,78,93,79,81
C#CCSc1nccc(-c2nn(-c3ccc(C)cc3)ccc2=O)n1,17*,88,83,64,89
CCCCN(Cc1ccccc1)S(=O)(=O)c1cc(Br)cc2c1N(C(C)=O)C(C)C2 (configuration not stated),66,41,98,78,47
CCCCCn1c(=N)n(CC(O)COc2ccccc2OC)c2ccccc21 (configuration not stated),.,2.6*,.,.,4
Cc1ccc(C(=O)NN2C(=O)C3C4c5ccccc5C(c5ccccc54)C3C2=O)cc1 (configuration not stated),.,86,.,.,81
COc1ccc2occ(C(C)=O)c2c1,85,95,96,90,100
Cc1ccc(-c2csc3nnc(SCC(=O)Nc4cccc(C)n4)n23)cc1,95,89,103,88,92
O=C(NCCc1c[nH]c2ccccc12)c1ccc(S(=O)(=O)NCc2ccco2)cc1,39*,70,96,70,74
Cc1cccc(-c2nc(CN3CCCC(C(=O)NC4CCC(C)CC4)C3)c(C)o2)c1 (configuration not stated),65,20,99,12*,23
Cc1ccc(OCC(O)Cn2c(=N)n(CCN3CCOCC3)c3ccccc32)cc1 (configuration not stated),74,59,91,86,62
O=C(CN(C(=O)CSc1nc2ccccc2o1)c1ccccc1F)NC1CCCCC1,.,84,.,.,83
CC(C)CCN1CN(S(=O)(=O)c2cccs2)c2nc3ccccc3nc21,37*,80,94,80,67
Cc1cc(C(=O)Nc2sc3c(c2C#N)CCC3)no1,22*,60,99,68,54
Nc1ccc(Nc2nc(-c3ccncc3)cs2)cc1,37*,52,75,71,45
Cc1ccc(NC(=O)C2CCCO2)cc1[N+](=O)[O-] (configuration not stated),.,88,.,.,87
COc1cc(-c2cc(OC)c3c(C)oc(C)c3c(=O)c2)ccc1O,30*,47,86,72,55
O=C(COc1ccc2c(c1)CCC2)N1CCc2ccccc21,81,77,89,80,78
Cc1ccc(-n2sc3ccccc3c2=O)cc1S(=O)(=O)N1CCCCC1,1.5*,56,49*,74,34
C=CCOc1nc2c(c(=O)n(C)c(=O)n2C)n1Cc1ccc(Cl)cc1,75,66,96,96,72
COc1ccc(-n2c(SCC(=O)Nc3ccc4c(c3)OCO4)nc3ccccc3c2=O)cc1,95,96,99,85,86
COc1cc(C2C(C#N)=C(N)Oc3cc(O)ccc32)cc2c1OCO2 (configuration not stated),24*,67,89,42,62
O=C1NC(c2cccs2)Nc2ccccc21 (configuration not stated),61,84,100,100,66
SMILES,H69AR inhibit,HCT116 bCat-KO,Fibroblast inh,HUVEC inhibit,HCT116 PTEN-null
c1cncc(-c2nc3ccccn3c2Nc2ccc3c(c2)OCCO3)c1,90,86,93,83,82
COc1cc(Br)cc2cc(C(=O)OC3CCN(C)CC3)c(=O)oc12,36*,.,101,95,.
CC1CC(C)(C)N(C(=O)CSc2ccc(-c3ccc(F)cc3)nn2)c2ccccc21 (configuration not stated),.,4.9*,.,.,4
C1CCN(c2nc(N3CCCC3)nc(N3CCNCC3)n2)C1,6.0*,62,86,90,51
Cc1cccc(NC(=O)c2ccc([N+](=O)[O-])s2)c1C,.,2.9*,.,.,2.2*
Cc1ccc2nc(NCc3ccccc3)[nH]c2c1,22*,19,53,43,21
c1ccc(-c2cn3nc(-c4ccccc4)sc3n2)cc1,61,.,80,69,.
CCOc1ccc(N(CC(=O)NC2CCCCC2)C(=O)CSc2nnc(COc3ccccc3)o2)cc1,36*,64,97,76,70
CCc1ccc(C(C)NC(=O)Cn2cnc3c(=O)n(C)c(=O)n(C)c32)cc1 (configuration not stated),91,85,94,89,94
CCn1ncc(Cl)c1C(=O)Nc1cc([N+](=O)[O-])ccc1OC,.,96,.,.,98
CN(C)S(=O)(=O)NCc1ccc2c(c1)OCO2,101,89,103,98,97
COc1cc(NC(=O)c2ccco2)c(OC)cc1NC(=O)Nc1ccc(Cl)cc1,11*,24,109,78,26
COC(=O)[C@@H]1C(c2c(OC)cc(OC)cc2OC)=NO[C@H]1C(=O)OC,.,87,.,.,100
Cc1cccc(S(=O)(=O)Nc2cccc(-c3cn4ccsc4n3)c2)c1,.,96,.,.,90
C/C(Cl)=C/Cn1c(SCc2ccc(Cl)cc2)nc2c1c(=O)[nH]c(=O)n2C,50,92,101,93,86
COc1ccc(-c2oc3ncnc(NCCN4CCOCC4)c3c2-c2ccc(OC)cc2)cc1,18*,24,77,71,18
Cc1ccc(C(=O)Nc2nc3ccc(S(C)(=O)=O)cc3s2)s1,38*,87,101,85,85
Cc1cccc(-c2cc3c(nn2)-c2ccccc2C3=O)c1,19*,36,84,59,30
COc1cccc(NC(=O)c2nnn(CCc3ccccc3)c2N)c1,32*,59,86,59,56
CCC(=O)N1CCN(c2ccc(NC(=O)c3cc4ccccc4o3)cc2Cl)CC1,10*,2.5*,42*,2.9*,3.1*
C/C(=N\NC(=O)c1cccc(F)c1)c1ccc(Br)s1,.,12,.,.,14
O=C1CC(c2ccccc2)n2nc(NC(=O)c3ccccn3)nc2N1 (configuration not stated),29*,85,54,93,80
Clc1ccc(-c2ccc(/C=N/Nc3cc(N4CCOCC4)nc(N4CCOCC4)n3)o2)cc1,30*,42,74,13*,39
Cc1cc(N2CCOCC2)n2ncc(-c3ccccc3)c2n1,28*,92,81,77,91
CCn1c(=N)n(CC(=O)c2cccc([N+](=O)[O-])c2)c2ccccc21,.,93,.,.,99
CS(=O)(=O)c1ccc(Cl)c(NC(=O)CSc2nc3ccccc3c(=O)n2CCCN2CCOCC2)c1,.,93,.,.,93
O=C1CC(c2cccs2)Cc2nc(NCC3CCCO3)ncc21 (configuration not stated),.,92,90,94,92
CCN(CC)S(=O)(=O)c1ccc2nnn(OCC(=O)Nc3cccc(C#N)c3)c2c1,5.3*,84,99,95,82
CCOc1ccc2[nH]c(=O)c(CN(Cc3ccco3)Cc3nnnn3Cc3ccccc3)cc2c1,38*,72,99,86,62
